Results: ChEMBL document CHEMBL4334469, “Integrated Synthetic, Biophysical, and Computational Investigations of Covalent Inhibitors of Prolyl Oligopeptidase and Fibroblast Activation Protein α” (J Med Chem, 2019)
Active and inactive are the calls of the source. The calls are words filed in the database; no cut-off is given here. Peptide text beside a SMILES is read from it. * marks the point of attachment. Cbz = O=C(OCc1ccccc1)*

How the values were obtained:
Prolyl endopeptidase = target: T1, Prolyl endopeptidase (Homo sapiens, UniProt P48147); assay: (§1) Inhibition of recombinant human POP pre-incubated for 30 mins before addition of ZGP-pNA substrate by absorbance assay
T1 sequence (P48147 whole entry): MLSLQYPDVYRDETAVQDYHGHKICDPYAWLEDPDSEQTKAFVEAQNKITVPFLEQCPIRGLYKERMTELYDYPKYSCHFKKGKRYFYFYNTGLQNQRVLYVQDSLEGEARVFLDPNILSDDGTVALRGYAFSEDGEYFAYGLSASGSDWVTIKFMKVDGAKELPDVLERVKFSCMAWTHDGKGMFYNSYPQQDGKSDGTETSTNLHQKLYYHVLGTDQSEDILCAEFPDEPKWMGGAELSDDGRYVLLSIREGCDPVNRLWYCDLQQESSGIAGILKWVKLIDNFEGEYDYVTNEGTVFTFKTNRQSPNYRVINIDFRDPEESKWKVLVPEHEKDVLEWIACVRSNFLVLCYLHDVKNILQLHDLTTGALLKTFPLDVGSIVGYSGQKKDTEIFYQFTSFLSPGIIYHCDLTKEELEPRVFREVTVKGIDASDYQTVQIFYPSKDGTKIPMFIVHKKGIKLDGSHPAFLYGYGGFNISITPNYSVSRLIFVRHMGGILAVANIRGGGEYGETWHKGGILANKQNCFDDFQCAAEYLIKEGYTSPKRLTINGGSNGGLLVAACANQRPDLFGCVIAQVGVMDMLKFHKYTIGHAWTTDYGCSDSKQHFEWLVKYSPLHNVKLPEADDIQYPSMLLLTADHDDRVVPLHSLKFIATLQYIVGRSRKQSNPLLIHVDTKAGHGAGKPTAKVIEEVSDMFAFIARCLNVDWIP

[1] = target: Prolyl endopeptidase FAP (Homo sapiens) (UniProt Q12884); assay: Inhibition of human recombinant FAP at 100 uM using fluorogenic DPP substrate1 relative to control
[2] = Drug metabolism in buffer assessed as formation of [(2R)-1-(2-benzyl-3-oxo-isoindoline-4-carbonyl)pyrrolidin-2-yl]boronic acid after 10 mins by LC-MS analysis
Method in brief: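 Boronic ester hydrolysis was followed by LC-MS (UHPLC-QTOF, positive ESI). Ester from a 100 mM DMSO stock was diluted 1:10 into buffer in a capped autosampler vial. Aliquots were taken at 5 min intervals and loop-injected in 1:1 water/acetonitrile with 0.1% formic acid. The boronic ester remaining was tracked over time.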

[3] = target: T2, Prolyl endopeptidase (Homo sapiens) (UniProt P48147); assay: as §1
T2 sequence (whole entry): T1 sequence (P48147 whole entry)

[4] = target: Prolyl endopeptidase FAP (Homo sapiens) (UniProt Q12884); assay: Inhibition of human recombinant FAP at 10 uM using fluorogenic DPP substrate1 relative to control
Prolyl endopeptidase FAP = target: T3, Prolyl endopeptidase FAP (Homo sapiens, UniProt Q12884); assay: Inhibition of FAP (unknown origin)
T3 sequence (Q12884 whole entry): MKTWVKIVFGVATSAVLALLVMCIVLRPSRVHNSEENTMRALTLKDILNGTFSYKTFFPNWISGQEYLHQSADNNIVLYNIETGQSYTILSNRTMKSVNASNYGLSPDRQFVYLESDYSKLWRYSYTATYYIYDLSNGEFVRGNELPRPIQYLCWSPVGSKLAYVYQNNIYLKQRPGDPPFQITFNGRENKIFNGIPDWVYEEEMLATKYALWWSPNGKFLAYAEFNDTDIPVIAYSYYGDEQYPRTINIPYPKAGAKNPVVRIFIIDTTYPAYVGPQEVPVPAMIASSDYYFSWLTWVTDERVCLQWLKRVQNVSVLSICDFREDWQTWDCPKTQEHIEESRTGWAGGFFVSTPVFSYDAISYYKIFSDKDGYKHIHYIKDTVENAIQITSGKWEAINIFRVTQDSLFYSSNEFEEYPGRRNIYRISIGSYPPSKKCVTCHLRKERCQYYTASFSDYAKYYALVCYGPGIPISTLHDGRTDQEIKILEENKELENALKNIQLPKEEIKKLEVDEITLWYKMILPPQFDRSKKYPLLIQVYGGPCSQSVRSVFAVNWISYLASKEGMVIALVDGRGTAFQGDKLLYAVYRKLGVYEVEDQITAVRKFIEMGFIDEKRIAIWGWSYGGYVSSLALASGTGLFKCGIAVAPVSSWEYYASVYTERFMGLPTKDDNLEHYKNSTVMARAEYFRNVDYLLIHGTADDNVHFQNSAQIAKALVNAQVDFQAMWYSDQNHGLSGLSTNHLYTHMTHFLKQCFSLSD

## N#C[C@@H]1C[C@H](F)CN1C(=O)c1cccc2c1C(=O)N(Cc1ccccc1)C2
Prolyl endopeptidase
  Ki: 0.17 µM
[1]
  inhibition: < 5%

## CC1(C)[C@H]2C[C@@H]3OB([C@@H]4CCCN4C(=O)c4cccc5c4C(=O)N(Cc4ccccc4)C5)O[C@]3(C)[C@@H]1C2
[2]
  Drug metabolism: 90%
[1]
  inhibition: < 5%

## CC1(C)[C@@H]2C[C@@H](O)[C@@](C)(O)[C@H]1C2
[3]
  inhibition: inactive

## N#C[C@@H]1CC(F)(F)CN1C(=O)c1cccc2c1C(=O)N(Cc1ccccc1)C2
Prolyl endopeptidase
  Ki: 3.3 µM
[1]
  inhibition: < 5%

## N#C[C@@H]1C[C@@H](F)CN1C(=O)c1cccc2c1C(=O)N(Cc1ccccc1)C2
Prolyl endopeptidase
  Ki: > 100 µM
[1]
  inhibition: < 5%

## O=C[C@@H]1CCCN1C(=O)c1cccc2c1C(=O)N(Cc1ccccc1)C2
[4]
  inhibition: 11%
[1]
  inhibition: 80%

## O=C(c1cccc2c1C(=O)N(Cc1ccccc1)C2)N1CCCC1
[1]
  inhibition: < 5%

## O=C[C@@H]1CCCN1C(=O)[C@@H]1CCCN1C(=O)OCc1ccccc1 (Cbz-Pro-Pro-aldehyde)
[1]
  inhibition: < 5%

## CC(C)[C@H](NC(=O)c1ccncc1)C(=O)N1CCC[C@H]1B(O)O
Prolyl endopeptidase FAP
  IC50: > 100 µM

## O=C(c1cccc2c1C(=O)N(Cc1ccccc1)C2)N1CC[C@@H](F)C1
[1]
  inhibition: < 5%

## N#C[C@@H]1CCCN1C(=O)c1cccc2c1C(=O)N(Cc1ccccc1)C2
[1]
  inhibition: 20%

## O=C(c1cccc2c1C(=O)N(Cc1ccccc1)C2)N1CC[C@H](F)C1
[1]
  inhibition: < 5%
